Published values from different studies.
Each line is one published result; the experiments were not run side by side.

| Structure (SMILES) | species | medium | route | dose | setting | quantity | value |
| --- | --- | --- | --- | --- | --- | --- | --- |
| O=c1cc(-c2ccc(O)c(O)c2)oc2cc(O)cc(O)c12 | male Sprague-Dawley rat | plasma | oral | 30 mg/kg | – | AUC(0-inf) | 98.6 ng·h/mL |
| C=C(F)C(=O)N1CCN(c2nc(OC[C@@H]3CCCN3C)nc3c2CCN(c2cccc4cccc(Cl)c24)C3)C[C@@H]1CC#N | male Sprague-Dawley rat | plasma | intravenous | 5 mg/kg | – | AUC(0-t) | 1860 ng·h/mL |
| CCC[C@H](NC(=O)[C@@H]1CCCN1C(=O)[C@@H](NC(=O)[C@H](N)CC(N)=O)[C@@H](C)CC)C(=O)N[C@@H](CC(C)C)C(=O)N[C@@H](Cc1ccc(O)cc1)C(=O)N[C@H](CO)C(=O)N[C@@H](Cc1ccccc1)C(=O)N[C@@H](C)C(=O)N[C@H](CO)C(N)=O | rat | plasma | subcutaneous | 10 mg/kg | single dose | AUC(0-t) | 1200 ng·h/mL |
| N#C[C@@]12C[C@@H]1[C@@H](n1cnc3c(N[C@@H](C4CCC4)C4CC4)nc(I)nc31)[C@H](O)[C@@H]2O | male Wistar rat | plasma | oral | 1 mg/kg | – | AUC(0-inf) | 19.2 ng·h/mL |
| CC(=Nc1ccc(N=Cc2cnccn2)cc1)N(C)C | male Sprague-Dawley rat | plasma | oral | 200 mg/kg | – | AUC(0-t) | 305 ng·h/mL |
| CC1(CN)CCN(c2cnc3c(Sc4ccncc4Cl)n[nH]c3n2)CC1 | male Sprague-Dawley rat | plasma | oral | 10 mg/kg | – | AUC | 411 ng·h/mL |
| O=C1c2ccncc2C(=O)c2c1[nH]c1ccccc21 | rat | plasma | intravenous | 5 mg/kg | single dose | AUC(0-inf) | 8.58 µM·h |
| O=C1CC[C@H](N2Cc3cc(N4CCN(CC5CCN(c6ccc([C@@H]7c8ccc(O)cc8CC[C@@H]7c7ccccc7)cc6)CC5)CC4)ccc3C2=O)C(=O)N1 | female Sprague-Dawley rat | plasma | oral | 20 mg/kg | fasted | AUC(0-t) | 11000 ng·h/mL |
| C[C@H]1[C@@H](O)O[C@@H]2O[C@@]3(C)CC[C@H]4[C@H](C)CC[C@@H]1[C@@]24OO3 | Sprague-Dawley rat | plasma | oral | 10 mg/kg | – | AUC(0-t) | 197 ng·h/mL |
| Cc1c(C(=O)O)ccc2c3n(nc12)[C@@H]1[C@H](C3)N(CC2CC2)[C@@]2(C(=O)Nc3cc(Cl)ccc32)[C@H]1c1cccc(Cl)c1F | male rat | plasma | oral | 2 mg/kg | – | AUC(0-inf) | 64.2 µM·h |
| COc1ccc2cc3n(c(=O)c2c1OC)CCc1cc2c(cc1-3)OCO2 | male Sprague-Dawley rat | blood | oral | 50 mg/kg | – | AUC(0-inf) | 985 ng·h/mL |
| O=C(C=Cc1ccccc1)Nc1cc(-c2ccnc(N3CCC(O)CC3)c2)ccn1 | female Sprague-Dawley rat | plasma | oral | 50 mg/kg | – | AUC(0-inf) | 1400 ng·h/mL |
